Measured values taken from ChEMBL document CHEMBL1131338, “Binding of ATP-sensitive potassium channel (KATP) openers to cardiac membranes: correlation of binding affinities with cardioprotective and smooth muscle relaxing potencies” (J Med Chem, 1998).
pIC50: −log10 of the molar value.

Assays:
[1] = species: Rattus norvegicus; assay: Effective concentration required to increase time to the onset of contracture (TTC) in globally ischemic rat hearts; type: functional
[2] = biological target: Sulfonylurea receptor 2, Kir6.2 (Homo sapiens) (UniProt Q14654+O60706); assay: Hill Coefficient calculated by curve fitting of data to a single binding site model; type: protein-complex assay
Procedure, shortened: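 Competition curves from displacement of 14 nM [3H]P1075 from canine cardiac P3 membranes (500–700 μg, 60 min, MgATP/vanadate/Mg2+ sucrose-Tris buffer pH 7.4, filtration read-out) were fitted to a single-site model to give the Hill coefficient.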

[3] = species: Rattus norvegicus; assay: Inhibitory concentration against methoxamine-induced contractions in rat aorta; type: functional, organism-based

Row | SMILES | EC25 [1] [nM] | Hill coefficient [2] | pIC50 ([3]; Rattus norvegicus, Aorta) | pIC50 [3]
1 | CC(N/C(=N\C#N)Nc1ccncc1)C(C)(C)C (stereo not given) [PINACIDIL ANHYDROUS] | 1200 | 0.86 | 7.22 | 
2 | CCC(C)(C)/N=C(\NC#N)Nc1ccc(S(=O)(=O)N2CCCCC2)cc1 | >10000 |  | < 7.52 | 
3 | CC(/N=C(\NC#N)Nc1cccc(C#N)c1)C(C)(C)C (stereo not given) | 1460 | 0.67 | 6.72 | 
4 | CCC(C)(C)/N=C(\NC#N)Nc1cccc(S(=O)(=O)N2CCCCC2)c1 | >10000 |  | 4.89 | 
5 | CCC(C)(C)/N=C(\NC#N)Nc1ccc(I)c(N=[N+]=[N-])c1 | 39 | 0.82 |  | 
6 | CC(C)(C)/N=C(\NC#N)Nc1ccc(C#N)cc1 | 1380 | 1.15 | 6.28 | 
7 | CC(/N=C(\NC#N)Nc1ccccc1)C(C)(C)C (stereo not given) | 1290 | 1.04 | 6.01 | 
8 | CC(C)/N=C(\NC#N)Nc1ccc(C#N)cc1 |  | 0.81 |  | 
9 | CC1(C)Oc2ccc(C#N)cc2[C@H](N2CCCC2=O)[C@H]1O [(-)-CROMAKALIM] | >30000 |  |  | 5.19
10 | CC1(C)Oc2ccc(C#N)cc2[C@H](N2CCCC2=O)[C@H]1O (single isomer, unassigned) |  | 1.5 |  | 
11 | COc1ccc(Cl)cc1C(=O)NCCc1ccc(S(=O)(=O)NC(=O)NC2CCCCC2)cc1 [GLYBURIDE] |  | 0.67 |  | 
12 | CC1(C)Oc2ccc(C#N)cc2[C@H](N2CCCC2=O)[C@H]1O (single isomer, unassigned) [(-)-CROMAKALIM] | 2300 |  |  | 7.40
13 | CCC(C)(C)/N=C(\NC#N)Nc1cccnc1 | 60 | 1.17 | 8.36 | 
14 | CC1(C)Oc2ccc(C#N)cc2[C@H](N2CCCC2=O)[C@H]1O |  | 1.06 |  | 
15 | CCC(C)(C)/N=C(\NC#N)Nc1ccc(C#N)cc1 | 400 | 0.99 | 6.89 | 
16 | CCC(C)(C)/N=C(\NC#N)Nc1ccc(I)cc1 | 140 | 0.76 | 8.85 | 
17 | CC(/N=C(\NC#N)Nc1ccc(C#N)cc1)C(C)(C)C (stereo not given) | 390 | 0.75 | 7.52 | 
18 | C/N=C(\NC#N)Nc1ccc(C#N)cc1 | >10000 |  | 3.89 | 
